High-throughput results (PubChem)
CSN inh = CSN deneddylation inhibition | 360,000 compounds, 0.38% hits | Purified CSN, SCF-Nedd8-OG deneddylation, fluorescence polarization | inhibition, % at 12.5 µM;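 active = pattern-corrected inhibition above about 35%, with an unprinted fluorescence ratio check between 0.5 and 1.5, limit read from the data, passing the limit was not always enough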
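test system = HEK293T-derived human Csn5 enzyme | amount = 0.24 nM Csn5 enzyme, final concentration | medium = Tris/NaCl/DTT buffer, pH 7.5 | schedule = 90 min reaction at room temperature | signal = FP | evaluation = inhibition of Csn5 cleavage, % | compound dosing = single dose of 12.5 µM compound with 0.25% DMSO | probe or stimulus = 10 nM SCFSkp2-Nedd8OG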
TPT1 inhibitor = blocks Candida albicans tRNA 2'-phosphotransferase; 300,000 compounds, 0.81% hits; inhibition, % at 5 µM; recombinant caTPT1, FP RNA substrate dephosphorylation;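 active = inhibition above the mean of all tested compounds plus 3 SD, set per screening campaign, cut at about 24% in these data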
Rev-erbA mod = modulators of human Rev-erb alpha DNA binding. P20393. Rev-erbα–FITC-DNA binding, fluorescence polarization, 90 min. activity, % at 10 µM. 370,000 compounds, 0.79% hits;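 active = activity above about 14%, limit read from the data; passing the limit was not always enough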
HNF4A DNA FP = change in binding of human HNF4 alpha to DNA; HNF4a-FITC DNA binding, fluorescence polarization, 1 h; activity change, % at 10 µM; 360,000 compounds, 0.3% hits; in the data active = activity change above about 30%, passing the limit was not always enough
Target sequence (P41235 whole entry, looked up): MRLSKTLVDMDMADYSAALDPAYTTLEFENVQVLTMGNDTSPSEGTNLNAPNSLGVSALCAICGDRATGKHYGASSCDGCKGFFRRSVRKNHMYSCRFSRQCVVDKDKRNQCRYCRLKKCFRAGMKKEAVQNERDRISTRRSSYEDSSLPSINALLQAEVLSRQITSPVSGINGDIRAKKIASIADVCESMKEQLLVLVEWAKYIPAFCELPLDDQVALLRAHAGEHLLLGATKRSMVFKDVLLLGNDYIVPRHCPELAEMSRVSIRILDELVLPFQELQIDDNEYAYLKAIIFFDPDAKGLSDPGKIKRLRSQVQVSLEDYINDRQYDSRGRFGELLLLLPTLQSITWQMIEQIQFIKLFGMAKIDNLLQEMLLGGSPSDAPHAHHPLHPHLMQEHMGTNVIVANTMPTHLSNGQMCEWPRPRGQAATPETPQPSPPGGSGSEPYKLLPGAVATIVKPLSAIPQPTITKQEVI
A number is an active result; n = inactive; x = no result shown. Most compounds without a hit are left out; they make up all but 1.7% or so of the library.

SMILES	CSN inh	TPT1 inhibitor	Rev-erbA mod	HNF4A DNA FP
COc1ccc(N/N=C(/C)c2cnnc(-c3ccccc3)n2)cc1	n	n	n	46
CN1CCN(c2ccc(CNC(=O)c3ccc4c(c3)OCCO4)cc2)CC1	35.6	n	n	n
O=C(Nc1ccc2oc(-c3ccncc3)nc2c1)c1ccc2c(c1)OCCO2	n	n	n	n
O=C(NC(=S)Nc1ccc(Br)cn1)c1cncc(Br)c1	n	n	n	n
O=C(COC(=O)/C=C/c1ccc([N+](=O)[O-])cc1)Nc1ccc(F)cc1	42	x	n	n
Cc1ccc2oc(=O)c(/C=C(\O)c3ccco3)nc2c1	n	n	n	41
O=C(CCCSc1ccccc1)Nc1nc(-c2ccco2)c(-c2ccco2)s1	42.6	n	n	n
O=C(N/N=C/C=C/c1ccccc1)c1cc2c(ccc3ccccc32)o1	42	n	n	n
O=C(Nc1cccc(C(F)(F)F)c1)c1scc2c1OCCO2	n	n	n	n
O=C(Nc1ccccc1N1CCCCC1)c1ccc(-c2cccc(Cl)c2)o1	n	n	n	n
Cc1ccc2cc3c(N)c(C(=O)N4CC(=O)Nc5ccccc54)sc3nc2c1	x	34.0	x	x
COC(=O)c1cc(-c2ccccc2)sc1N	n	n	n	n
S=C1Cc2ccccc2N1	39	x	n	n
CCCCn1c(NC(=O)c2ccc(F)cc2)c(C#N)c2nc3ccccc3nc21	x	81	x	x
O=c1/c(=C\c2ccc(O)cc2)sc2nc(-c3ccccc3)c(-c3ccccc3)n12	n	n	n	52
C=CCc1ccc(OCC(O)CN2CCCCC2)c(OC)c1 (centres undefined)	n	n	n	50
CC1(C(=O)NCc2ccccc2)CN(S(C)(=O)=O)CC(=O)N1Cc1ccco1 (centres undefined)	x	x	n	x
O=C(O)CCCN1C(=O)/C(=C\c2ccccc2OCc2ccccc2)SC1=S	n	n	n	51
Cc1cc(NS(=O)(=O)c2ccc(Nc3nc(-c4sc(N)nc4C)cs3)cc2)no1	73.0	n	x	n
CN1CCN(C(=O)c2cnc(Cc3c[nH]c4ccccc34)c(I)c2)CC1	61.8	x	n	n
Cc1ccc(C)c2nc3sc(C(=O)N4CCCc5ccccc54)c(N)c3cc12	n	n	n	56
O=C(O)C(=O)/C(=C\c1ccsc1)c1ccc2ccccc2n1	n	n	n	n
CCOC(=O)c1sc(NC(=O)CSc2nc(C)cc(C)n2)c(C#N)c1C	n	n	n	n
Cc1ccc(S(=O)(=O)N2CCCC2C(=O)N2CCc3ccccc3C2)cc1 (centres undefined)	x	x	n	x
CC(C)N1C(=O)S/C(=C/c2ccc(Sc3nc4ccccc4[nH]3)o2)C1=O	n	n	n	87.7
SMILES	CSN inh	TPT1 inhibitor	Rev-erbA mod	HNF4A DNA FP
Cc1nn2c3c(cnc2c1-c1ccccc1)C(=O)CC(c1ccco1)C3 (centres undefined)	n	n	n	n
Cc1ccc(Cn2ccc(NC(=O)c3cc(-c4ccc5c(c4)OCO5)on3)n2)cc1	112	x	n	n
O=C(Cc1cccs1)N[C@H]1C(=O)N2C(C(=O)O)=C(C[n+]3ccccc3)CSC12 (some centres undefined)	x	x	n	x
COc1ccc(-c2nnc(SCC(=O)Nc3sc4c(c3C#N)CCCC4)n2-c2ccccc2)cc1	n	n	n	n
COC(=O)CC#C[C@H](C)[C@@H](NS(=O)(=O)c1ccc(C)cc1)C1CCCCC1	x	x	n	x
CCOC(=O)c1cc(-c2ccccc2)sc1NC(=S)Nc1cc(C)ccn1	n	n	n	47.0
O=C(Nc1ccc(F)cc1)N(Cc1ccco1)Cc1cc2cc3c(cc2[nH]c1=O)OCO3	n	n	n	42
CCCN1CCc2c(sc(NC(=O)c3ccc(S(=O)(=O)N4CCN(C(=O)OCC)CC4)cc3)c2C(N)=O)C1	52	156	n	92
Cc1c(C)n2c(SCC(=O)NCc3ccc4c(c3)OCO4)nnc2[nH]c1=O	52	n	n	n
O=S(=O)(c1cccs1)N1CCCc2nc(-c3ccc(F)cc3)ccc21	x	x	n	x
COc1ccc(-c2ccc3c(c2)S(=O)(=O)c2cccc(C(=O)N4CCN(c5c(Cl)cncc5Cl)CC4)c2C3=O)cc1OC	n	x	n	42.2
COC(=O)[C@@]12C[C@@H](CC(=O)N3CCC(c4ccccc4)CC3)C(=O)N(Cc3ccco3)C1=CCC(C)(C)C2	121	x	n	n
Nn1c(SCC(=O)N2c3ccccc3Sc3ccc(Cl)cc32)nnc1-c1n[nH]c2c1CCC2	x	x	n	x
COc1ccc(-c2ccc3c(=O)cc(-c4ccsc4)oc3c2)cn1	104	x	n	63
COc1ccc(-c2noc(-c3ccc(Br)o3)n2)cc1OC	n	n	n	n
O=C(CSc1nc2ccccc2o1)NN=C/C=C/c1ccccc1	x	x	n	x
Nc1cccc(S(=O)(=O)N2CCCN(S(=O)(=O)c3ccc4c(c3)OCCO4)CC2)c1	x	x	n	x
Cn1cnnc1SCC(=O)c1cc2ccccc2o1	n	n	n	n
CCCCn1c(N)c(S(=O)(=O)c2ccc(C)cc2)c2nc3ccccc3nc21	39	n	n	n
Cc1cc(C)n(-c2nc3nonc3nc2Nc2cccc(C)c2C)n1	57	n	n	n
O=C(N/N=C/c1ccccc1F)c1cc2c(ccc3ccccc32)o1	n	n	n	39
CC(=O)c1cccc(NC(=O)c2cnn3c(C)cc(C)nc23)c1	x	x	n	x
C/C(=N\NC(=O)c1ccncc1)c1cc2ccccc2oc1=O	n	n	n	n
CCc1ccc(Nc2n[n+](-c3ccccc3)c(-c3c(Cl)cccc3Cl)s2)cc1	n	n	n	n
CC1(C(=O)Nc2cccc(S(=O)(=O)N3CCOCC3)c2)Cc2ccccc2C(=O)O1 (centres undefined)	n	n	n	n
SMILES	CSN inh	TPT1 inhibitor	Rev-erbA mod	HNF4A DNA FP
CC1(C)CC(c2nc(-c3ccc(Cl)cc3)cs2)CCS1 (centres undefined)	n	n	n	n
C[C@H]1CN([C@@H](C)CO)C(=O)CCCn2cc(nn2)CO[C@@H]1CN(C)C(=O)c1ccccc1	x	x	n	x
COc1ccc2cc(C(=O)Nc3ccc(O)cc3)sc(=O)c2c1OC	n	n	n	n
CC1(C)S[C@@H]2C(NC(=O)[C@@H](N)c3ccc(O)cc3)C(=O)N2[C@H]1C(=O)O (some centres undefined)	x	x	n	x
CCOC(=O)Cc1csc(SCC(=O)Nc2sc3c(c2C(N)=O)CCC3)n1	37	n	n	n
COc1ccccc1C1CC(c2cccc(NS(C)(=O)=O)c2)=NN1S(=O)(=O)c1ccccc1 (centres undefined)	n	n	n	81
CCCN(CC1CC1)C(=O)CN1C(=O)C2CCCCN2C(=O)c2ccccc21 (centres undefined)	x	x	n	x
COc1ccc(C2NC(=S)N(Cc3ccc(Cl)cc3)C(C)=C2C(C)=O)cc1 (centres undefined)	x	x	n	x
COc1ccccc1/C=C(/C(=O)OCC(N)=O)c1ccccc1	n	n	n	n
CCOC(=O)[C@@]12CCCC=C1N(CCc1ccc(Cl)cc1)C(=O)[C@H]2CC(=O)NCC12CC3CC(CC(C3)C1)C2	x	x	n	x
CN(C)C(=O)c1ccc(Oc2ccc(C(=O)N(C)C)cc2)cc1	n	n	n	37
COc1ccc(NC(=O)CCN2CCN(c3ccccc3F)CC2)c(OC)c1	n	n	n	n
Oc1cc(Br)ccc1C=Nc1ccc(N2CCCCC2)cc1	n	n	n	37
COc1ccc(CN(CCN2CCOCC2)C(=O)c2ccc(F)cc2Cl)cc1OC	x	x	n	x
CCn1cc(C=C2C(=O)c3ccccc3C2=O)c2ccccc21	n	x	n	36
CCN=C1SC(C(=O)Nc2cccc(Cl)c2)CC(=O)N1CC (centres undefined)	n	n	n	n
